Results on 36 sequences are retold here after the array DNA melting data of Ke et al. (doi:10.1101/2024.01.08.574731).

The nature of series [1]: folding enthalpy; higher = less favourable; fluorescence melt of hairpins on a sequencing array, two-state fit. To be noted: sodium 0.088 M. In short, it runs like this: (§1)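 Melting temperature and folding enthalpy were obtained by bootstrapped two-state fitting. Fits used Cy3 fluorescence of library hairpins with annealed Cy3 and quencher oligos on a sequenced MiSeq flow cell, imaged in 50 mM Na-HEPES pH 8.0, 25 mM NaCl in 2.5 °C steps up to 60 °C and normalised to pre-quench Cy3 and control constructs. Four replicates were combined by inverse-variance weighting, and fitted temperatures were raised by 9.35 °C to match UV melts.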

The nature of series [2]: melting temperature; fluorescence melt of hairpins on a sequencing array, two-state fit, raised by 9.35 °C to match UV melts. To be noted: sodium 0.088 M. An outline of the steps: as §1

As for GCACTGGGAAACTAGTGC (((((.(....).))))), in series [1], the folding enthalpy is -38.9 kcal/mol. For the same sequence, in series [2], the Tm came out at 53.2 °C.
For GCACTGGGAAACTGGTGC ((((..(....)..)))) the same measures were -33 kcal/mol and 48.8 °C.
For GCACTTCGAAAGAATTGC (((.(((....))).))), the folding enthalpy in series [1] was -31.6 kcal/mol. Moreover, the Tm in series [2] came to 42.6 °C.
For GCACTTGAAAAAGTGC ((((((....)))))) the same measures were -41.2 kcal/mol and 61.2 °C.
The like results for GCACTTGGAAACAAGTAC (.(((((....))))).) were, in that order, -19.3 kcal/mol and 37.9 °C.
For GCACTTTCGAAAGAATGC (((..(((....)))))) the same measures were -14.6 kcal/mol and 33.2 °C.
As for GCAGAAACGAAAGTTTGC (((..(((....)))))), the folding enthalpy in series [1] was -20.3 kcal/mol. The Tm in series [2] is 35.7 °C.
The like results for GCAGAACGAAAGTTGTGC (((.(((....))).))) were, in that order, -32.1 kcal/mol and 55.4 °C.
For the sequence GCAGAAGGAAACTTCTAC (.(((((....))))).), the folding enthalpy in series [1] was -11.7 kcal/mol. Moreover, the Tm in series [2] was determined as 27.8 °C.
The like results for GCAGAAGGAAACTTCTGC (((((((....))))))) were, in that order, -44.4 kcal/mol and 60.7 °C.
The like results for GCAGACGGAAACGTTTGC (((.(((....))).))) were, in that order, -46.1 kcal/mol and 53.8 °C.
For GCAGAGCGAAAGCCCCGC ((.(.((....)).).)) the same measures were -10.1 kcal/mol and 36.9 °C.
Turning to GCAGAGCGAAAGCCCTGC ((((.((....)).)))), in series [1], the folding enthalpy is -29.1 kcal/mol. Also, in series [2], the Tm amounted to 63.2 °C.
For GCAGAGCGAAAGCTAAGC ((..(((....)))..)) the same measures were -15.1 kcal/mol and 43.8 °C.
The like results for GCAGAGCGAAAGCTACGC ((..(((....)))..)) were, in that order, -13.9 kcal/mol and 47.2 °C.
For GCAGAGCGAAAGCTGAGC ((..(((....)))..)) the same measures were -11.8 kcal/mol and 43.1 °C.
With GCAGAGCGAAAGCTGCGC ((..(((....)))..)), the folding enthalpy in series [1] was -21 kcal/mol. For the same sequence, the Tm in series [2] amounted to 61.3 °C.
On to GCAGAGCGAAAGCTGGGC ((..(((....)))..)), for which the folding enthalpy in series [1] was -19.6 kcal/mol. Moreover, the Tm in series [2] came to 50.7 °C.
For GCAGAGCGAAAGCTGTGC (((.(((....))).))) the same measures were -44.2 kcal/mol and 59 °C.
The like results for GCAGAGGGAAACCTTTGC (((.(((....))).))) were, in that order, -32.9 kcal/mol and 45.2 °C.
The like results for GCAGAGGGAAACTTCTGC (((((.(....).))))) were, in that order, -35 kcal/mol and 48 °C.
As for GCAGATCGAAAGATGTGC (((.(((....))).))), the folding enthalpy in series [1] is -35.1 kcal/mol. The Tm in series [2] was found to be 53.6 °C.
For GCAGATCGAAAGATTGC (((.(((....)))))) the same measures were -23.1 kcal/mol and 44.1 °C.
For GCAGATGGAAACATCCGC ((.((((....)))).)) the same measures were -23.9 kcal/mol and 42.5 °C.
For GCAGCACCGAAAGGTTGC (((..(((....)))))) the same measures were -14 kcal/mol and 43.9 °C.
On to GCAGCAGGAAACCACTGC ((((..(....)..)))), for which the folding enthalpy in series [1] is -18.8 kcal/mol. For the same sequence, the Tm in series [2] is 34.7 °C.
The like results for GCAGCCGAAAGGCCCTGC ((((((....)))..))) were, in that order, -12.5 kcal/mol and 34.8 °C.
The like results for GCAGCCGAAAGGCGGTGC ((((((....)))..))) were, in that order, -15 kcal/mol and 57.1 °C.
For GCAGCCGGAAACGGCCAC (..((((....))))..) the same measures were -9.09 kcal/mol and 36.2 °C.
With GCAGCGCGAAAGCACGGC ((.(.((....)).).)), the folding enthalpy in series [1] was -22.9 kcal/mol. Moreover, the Tm in series [2] was found to be 53.9 °C.
On to GCAGCGCGAAAGCCCCGC ((.(.((....)).).)), for which the folding enthalpy in series [1] is -9.42 kcal/mol. Further, the Tm in series [2] amounted to 37 °C.
The like results for GCAGCGCGAAAGCGAGGC ((..(((....)))..)) were, in that order, -19.2 kcal/mol and 63.8 °C.
For GCAGCGCGAAAGCGGAGC ((..(((....)))..)) the same measures were -17.7 kcal/mol and 56 °C.
For GCAGCGCGAAAGCGTGC (((.(((....)))))) the same measures were -14 kcal/mol and 62.2 °C.
For the sequence GCAGCGCGAAAGCTCTGC ((((.((....)).)))), the folding enthalpy in series [1] is -31.9 kcal/mol. The Tm in series [2] was 62 °C.
For GCAGCGCGAAAGCTGTGC (((..((....))..))) the same measures were -18.8 kcal/mol and 44.8 °C.
